Experimental data reported in paper PMC7059817 (Biomolecules & Therapeutics, 2019).

Assays:
Aβ1–42 fibrils = Aβ1–42 fibrils (Homo sapiens, UniProt P05067); test: SDS-PAGE electrophoresis and immunoblotting with anti-Aβ antibody 6E10; settings: 25 μM fibrils with 25 μM amentoflavone, glutaraldehyde cross-linked
preformed Aβ1–42 fibrils [1] = molecular target: T1, preformed Aβ1–42 fibrils (Homo sapiens, UniProt P05067); test: Aβ1–42 disaggregation assay; format: biochemical
Method in brief: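 Fibrils preformed by incubating 20 μM recombinant human Aβ1–42 with 5 μM ThT in PBS buffer (pH 7.40), 37°C, 24 h. Test compound then added at final 10, 2, 0.4, 0.08 μM, or DMSO control, and incubated a further 7 h at 37°C. ThT fluorescence read every 2.5 min (ex 460/em 508 nm). EC50 from curves of percent change in ThT intensity versus concentration. Four independent experiments, duplicate samples; mean ± SEM.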

preformed Aβ1–42 fibrils [2] = molecular target: T1, preformed Aβ1–42 fibrils; test: Atomic force microscopy imaging of preformed Aβ1–42 fibrils; settings: 25 μM fibrils with 25 μM amentoflavone, 1 h
[3] = molecular target: Recombinant human Aβ1–42 peptide (Homo sapiens, UniProt P05067); test: Aβ1–42 aggregation assay; format: biochemical
Recombinant human Aβ1–42 peptide, sequence (P05067 672-713): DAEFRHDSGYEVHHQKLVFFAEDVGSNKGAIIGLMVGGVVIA
Method in brief: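 Recombinant human Aβ1–42 (HFIP-treated) dissolved in DMSO, diluted into PBS (50 mM NaH2PO4, 100 mM NaCl, pH 7.40); final 20 μM Aβ1–42 with 5 μM ThT ± test compound at 10, 2, 0.4, 0.08 μM (from 10 mM DMSO stocks). Incubated 37°C for 24 h; ThT fluorescence read every 10 min, ex 460/em 508 nm. IC50 from concentration-response curves; mean ± SEM, 4 independent experiments.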

T1 sequence (P05067 672-713): as above
Aβ1–42 fibrils, sequence (P05067 672-713): as above

Row | EC50 (preformed Aβ1–42 fibrils [1]) [µM] | Time to decline of ThT fluorescent intensity after addition (preformed Aβ1–42 fibrils [1]; concentration-dependent decline, preformed Aβ1–42 fibrils) [min] | Time to lowering of ThT fluorescent intensity after the treatment (preformed Aβ1–42 fibrils [1]; concentration-dependent, preformed Aβ1–42 fibrils) [h] | IC50 [3] [µM] | SMILES | Conversion of Aβ1–42 fibrils to oligomers and monomers (immunoblot) (Aβ1–42 fibrils) | Structural change of preformed Aβ1–42 fibrils (AFM) (preformed Aβ1–42 fibrils [2])
1 | 0.59 ± 0.19 | ≤ 30 | ≤ 1 | 0.26 ± 0.03 | O=c1cc(-c2ccc(O)c(-c3c(O)cc(O)c4c(=O)cc(-c5ccc(O)cc5)oc34)c2)oc2cc(O)cc(O)c12 [Amentoflavone, amentoflavone] | did not increase the conversion of Aβ1–42 fibrils to oligomers and monomers | conformational changes of the fibrils into amorphous Aβ1–42 aggregates
2 | 2.45 ± 1.28 | – | – | 1.53 ± 0.2 | COc1ccc(-c2cc(=O)c3c(O)cc(O)cc3o2)cc1-c1c(O)cc(O)c2c(=O)cc(-c3ccc(O)cc3)oc12 [Bilobetin, bilobetin] | – | –
3 | 6.81 ± 4.08 | – | – | 4.92 ± 1.31 | COc1cc(O)c2c(=O)cc(-c3ccc(OC)c(-c4c(O)cc(O)c5c(=O)cc(-c6ccc(O)cc6)oc45)c3)oc2c1 [Ginkgetin, ginkgetin] | – | –
4 | > 10 | – | – | 1.8 ± 0.38 | COc1ccc(-c2cc(=O)c3c(O)cc(O)c(-c4cc(-c5cc(=O)c6c(O)cc(O)cc6o5)ccc4OC)c3o2)cc1 [Isoginkgetin, isoginkgetin] | – | –
5 | 2.04 ± 0.79 | – | – | 0.29 ± 0.01 | COc1cc(O)c2c(=O)cc(-c3ccc(O)c(-c4c(O)cc(O)c5c(=O)cc(-c6ccc(O)cc6)oc45)c3)oc2c1 [Sequoiaflavone] | – | –
6 | > 10 | – | – | 8.7 ± 1.21 | COc1cc(O)c2c(=O)cc(-c3ccc(O)cc3)oc2c1-c1cc(-c2cc(=O)c3c(O)cc(O)cc3o2)ccc1O [Sotetsuflavone, sotetsuflavone] | – | –
